Laboratory results as given in ChEMBL document CHEMBL1150157, “Five new steroidal saponins from Solanum chrysotrichum leaves and their antimycotic activity” (2002).
≈ marks a conversion by molar mass, not a printed value.

Assays:
Format in all cases: functional
[1] = system: Trichophyton mentagrophytes; experiment: Antimicrobial activity against Trichophyton mentagrophytes ATCC 28185 after 72 hrs by agar dilution method; conditions: ATCC 28185, 72 h
In short: (§1)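 Dermatophytes maintained on potato dextrose agar at 27 °C. Assayed by agar dilution on Sabouraud glucose agar. Pure compounds in DMSO were serially diluted 2-fold (400–3.125 µg/mL) into the medium, with final DMSO ≤2%. Spots of 10^6 spores/mL (hemocytometer count) were applied with a 0.010 mL loop. Plates ran at 29 °C for 72 h, in triplicate. MIC was the lowest concentration with no visible growth.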

[2] = system: Candida albicans; experiment: Antimicrobial activity against Candida albicans ATCC 10231 after 24 hrs by agar dilution method
In short: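 C. albicans kept on Sabouraud glucose agar, which also served as the assay medium. Pure compounds in DMSO were diluted 2-fold serially (400–3.125 µg/mL) into the agar, final DMSO ≤2%. An inoculum of 10^5 cells/mL (hemocytometer) was spotted with a 0.010 mL calibrated loop. Plates were held at 29 °C for 24 h, in triplicate. MIC was the lowest concentration inhibiting visible growth.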

[3] = system: Trichophyton rubrum; experiment: Antimicrobial activity against Trichophyton rubrum ATCC 28188 after 72 hrs by agar dilution method; conditions: ATCC 28188, 72 h; in short: as §1
[4] = system: Aspergillus niger; experiment: Antimicrobial activity against Aspergillus niger ATCC 10335 after 48 hrs by agar dilution method; conditions: ATCC 10335, 48 h
In short: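 A. niger maintained on potato dextrose agar at 27 °C. Tested by agar dilution on Sabouraud glucose agar with 2-fold serial DMSO dilutions of pure compounds (400–3.125 µg/mL) added to the medium, final DMSO ≤2%. Inoculum was 10^6 spores/mL, hemocytometer-counted, applied by 0.010 mL loop. Incubation at 29 °C for 48 h, in triplicate. MIC was the lowest concentration preventing visible growth.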

Row | Compound | MIC [1] [µg/mL] | MIC ([2]; ATCC 10231, 24 h) [µg/mL] | MIC [3] [µg/mL] | MIC [4] [µg/mL] | MIC [2] [µg/mL]
1 | C[C@@H]1CC[C@@]2(OC1)O[C@H]1C[C@H]3[C@@H]4C[C@H](O[C@@H]5O[C@H](C)[C@@H](O)[C@H](O[C@@H]6O[C@@H](C)[C@H](O)[C@@H](O)[C@H]6O)[C@H]5O)[C@H]5C[C@@H](O)CC[C@]5(C)[C@H]4CC[C@]3(C)[C@H]1[C@@H]2C | 200 (≈ 276 µM) | 200 (≈ 276 µM) | 50 (≈ 69 µM) | 400 (≈ 552 µM) | 
2 | NYSTATIN |  |  |  |  | 8
3 | C[C@H]1CO[C@@]2(O[C@H]3C[C@H]4[C@@H]5C[C@H](O[C@@H]6O[C@H](C)[C@@H](O)[C@H](O[C@@H]7O[C@@H](C)[C@H](O)[C@@H](O)[C@H]7O)[C@H]6O)[C@H]6C[C@@H](O)CC[C@]6(C)[C@H]5CC[C@]4(C)[C@H]3[C@@H]2C)[C@@H](O)C1 | 200 (≈ 270 µM) | 200 (≈ 270 µM) | 200 (≈ 270 µM) | 200 (≈ 270 µM) | 
4 | C[C@@H]1CC[C@@]2(OC1)O[C@H]1C[C@H]3[C@@H]4C[C@H](O[C@@H]5O[C@H](C)[C@@H](O)[C@H](O[C@@H]6OC[C@@H](O)[C@H](O)[C@H]6O)[C@H]5O)[C@H]5C[C@@H](O)CC[C@]5(C)[C@H]4CC[C@]3(C)[C@H]1[C@@H]2C | 12.5 (≈ 17.6 µM) | 200 (≈ 281 µM) | 12.5 (≈ 17.6 µM) | 100 (≈ 141 µM) | 
5 | C[C@@H]1CC[C@@]2(OC1)O[C@H]1C[C@H]3[C@@H]4C[C@H](O[C@@H]5OC[C@@H](O)[C@H](O)[C@H]5O)[C@H]5C[C@@H](O)CC[C@]5(C)[C@H]4CC[C@]3(C)[C@H]1[C@@H]2C | 100 (≈ 177 µM) | 200 (≈ 354 µM) | 100 (≈ 177 µM) | > 400 | 
6 | C[C@@H]1CC[C@@]2(OC1)O[C@H]1C[C@H]3[C@@H]4C[C@H](O[C@@H]5O[C@H](C)[C@@H](O)[C@H](O)[C@H]5O)[C@H]5C[C@@H](O)CC[C@]5(C)[C@H]4CC[C@]3(C)[C@H]1[C@@H]2C | 25 (≈ 43.2 µM) | 200 (≈ 346 µM) | 50 (≈ 86.4 µM) | > 400 | 
7 | Clc1ccc(COC(Cn2ccnc2)c2ccc(Cl)cc2Cl)c(Cl)c1 (centres undefined) [MICONAZOLE] | 4 (≈ 9.61 µM) |  | 4 (≈ 9.61 µM) | 8 (≈ 19.2 µM) | 
